Experimental data as given in ChEMBL document CHEMBL1142063, “Synthesis of omeprazole analogues and evaluation of these as potential inhibitors of the multidrug efflux pump NorA of Staphylococcus aureus” (2007).

Tests used:
Staphylococcus aureus [1] = test: Increase in 5 ug levofloxacin antibacterial activity against Staphylococcus aureus SA1199B mutant overexpressing NorA at 32 ug/ml by disk diffusion method; assay type: functional
Outline: (§1)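 Agar diffusion on Mueller-Hinton agar (adjusted to 20 μg/ml Ca²⁺ and 10 μg/ml Mg²⁺), used plain or with the efflux inhibitor incorporated at the stated concentration. Disks were 5 μg for the fluoroquinolones and 30 μg for chloramphenicol. Plates were incubated overnight at 37°C, and inhibition zone diameters were measured. Values are means of at least three independent experiments.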

Staphylococcus aureus [2] = test: Increase in 5 ug levofloxacin antibacterial activity against Staphylococcus aureus SA1199B mutant overexpressing NorA at 16 ug/ml by disk diffusion method; assay type: functional; outline: as §1
Staphylococcus aureus [3] = test: Increase in 5 ug sparfloxacin antibacterial activity against Staphylococcus aureus SA1199B mutant overexpressing NorA at 128 ug/ml by disk diffusion method; assay type: functional; outline: as §1
Staphylococcus aureus [4] = test: Increase in 5 ug moxifloxacin antibacterial activity against Staphylococcus aureus SA1199B mutant overexpressing NorA at 128 ug/ml by disk diffusion method; assay type: functional; outline: as §1
Staphylococcus aureus [5] = test: Increase in 5 ug ofloxacin antibacterial activity against Staphylococcus aureus SA1199B mutant overexpressing NorA at 32 ug/ml by disk diffusion method; assay type: functional; outline: as §1
Staphylococcus aureus [6] = test: Increase in 5 ug levofloxacin antibacterial activity against Staphylococcus aureus SA1199B mutant overexpressing NorA at 64 ug/ml by disk diffusion method; assay type: functional; outline: as §1
Staphylococcus aureus [7] = test: Increase in 5 ug sparfloxacin antibacterial activity against Staphylococcus aureus SA1199B mutant overexpressing NorA at 64 ug/ml by disk diffusion method; assay type: functional; outline: as §1
Staphylococcus aureus [8] = test: Increase in 5 ug sparfloxacin antibacterial activity against Staphylococcus aureus SA1199B mutant overexpressing NorA at 32 ug/ml by disk diffusion method; assay type: functional; outline: as §1
Staphylococcus aureus [9] = test: Increase in 5 ug sparfloxacin antibacterial activity against Staphylococcus aureus SA1199B mutant overexpressing NorA at 16 ug/ml by disk diffusion method; assay type: functional; outline: as §1
Staphylococcus aureus [10] = test: Increase in 5 ug moxifloxacin antibacterial activity against Staphylococcus aureus SA1199B mutant overexpressing NorA at 64 ug/ml by disk diffusion method; assay type: functional; outline: as §1
Staphylococcus aureus [11] = test: Increase in 5 ug moxifloxacin antibacterial activity against Staphylococcus aureus SA1199B mutant overexpressing NorA at 32 ug/ml by disk diffusion method; assay type: functional; outline: as §1
Staphylococcus aureus [12] = test: Increase in 5 ug moxifloxacin antibacterial activity against Staphylococcus aureus SA1199B mutant overexpressing NorA at 16 ug/ml by disk diffusion method; assay type: functional; outline: as §1
Staphylococcus aureus [13] = test: Increase in 30 ug chloramphenicol antibacterial activity against Staphylococcus aureus SA1199B mutant overexpressing NorA at 128 ug/ml by disk diffusion method; assay type: functional; outline: as §1
Staphylococcus aureus [14] = test: Increase in 30 ug chloramphenicol antibacterial activity against Staphylococcus aureus SA1199B mutant overexpressing NorA at 64 ug/ml by disk diffusion method; assay type: functional; outline: as §1
Staphylococcus aureus [15] = test: Increase in 30 ug chloramphenicol antibacterial activity against Staphylococcus aureus SA1199B mutant overexpressing NorA at 32 ug/ml by disk diffusion method; assay type: functional; outline: as §1
Staphylococcus aureus [16] = test: Increase in 30 ug chloramphenicol antibacterial activity against Staphylococcus aureus SA1199B mutant overexpressing NorA at 16 ug/ml by disk diffusion method; assay type: functional; outline: as §1
Staphylococcus aureus [17] = test: Antibacterial activity against Staphylococcus aureus; assay type: functional
Outline: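 Tube broth dilution MIC against SA-1199 and NorA-overproducing SA-1199B in Mueller-Hinton broth with 20 μg/ml Ca²⁺ and 10 μg/ml Mg²⁺. Inoculum was a 4–5 h 37°C culture diluted 1/10 (≈10⁶ CFU/ml). Compound range was 512 to 1 μg/ml, dissolved in DMSO (final ≤4%).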

Staphylococcus aureus [18] = test: Increase in 2 ug/ml Norfloxacin antibacterial activity against wild type Staphylococcus aureus SA1199 at 128 ug/ml by checker board method; assay type: functional
Staphylococcus aureus [19] = test: Increase in 64 ug/ml Norfloxacin antibacterial activity against Staphylococcus aureus SA1199B mutant overexpressing NorA at 128 ug/ml by checker board method; assay type: functional
Staphylococcus aureus [20] = test: Increase in 16 ug/ml Norfloxacin accumulation in wild type Staphylococcus aureus SA1199 at 128 ug/ml after 20 mins; assay type: functional
Outline: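 Mid-exponential SA-1199 cells were washed and resuspended in 50 mM sodium phosphate, pH 7.0. They were exposed at time zero to norfloxacin at one-quarter MIC, alone or with EPI at 128 μg/ml. At 5–20 min, cells were spun through silicone-paraffin oil into orthophosphoric acid. Lysate norfloxacin was measured by C18 HPLC with fluorescence detection (ex 240, em 280 nm) and normalized to BCA protein (ng/mg). Triplicate experiments, mean reported.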

Staphylococcus aureus [21] = test: Increase in 16 ug/ml Norfloxacin accumulation in Staphylococcus aureus SA1199B mutant overexpressing NorA measured per mg of cell protein at 128 ug/ml after 5 mins; assay type: functional, organism-based
Outline: (§2)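 SA-1199B was grown to mid-exponential phase in MH broth (4–5 h, 37°C, shaken), then washed and resuspended in 50 mM sodium phosphate, pH 7.0. Cells got norfloxacin at one-quarter MIC, alone or with inhibitor at 128 μg/ml. At 5–20 min, cells were spun through silicone-paraffin oil into orthophosphoric acid. Norfloxacin was measured by HPLC fluorescence (ex 240/[…]) as ng/mg BCA protein. Means of triplicate experiments.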

Staphylococcus aureus [22] = test: Increase in 5 ug Norfloxacin antibacterial activity against Staphylococcus aureus SA1199B mutant overexpressing NorA at 128 ug/ml by disk diffusion method; assay type: functional; outline: as §1
Staphylococcus aureus [23] = test: Increase in 5 ug Norfloxacin antibacterial activity against Staphylococcus aureus SA1199B mutant overexpressing NorA at 64 ug/ml by disk diffusion method; assay type: functional; outline: as §1
Staphylococcus aureus [24] = test: Increase in 5 ug Norfloxacin antibacterial activity against Staphylococcus aureus SA1199B mutant overexpressing NorA at 32 ug/ml by disk diffusion method; assay type: functional; outline: as §1
Staphylococcus aureus [25] = test: Increase in 5 ug Norfloxacin antibacterial activity against Staphylococcus aureus SA1199B mutant overexpressing NorA at 16 ug/ml by disk diffusion method; assay type: functional; outline: as §1
Staphylococcus aureus [26] = test: Increase in 5 ug ciprofloxacin antibacterial activity against Staphylococcus aureus SA1199B mutant overexpressing NorA at 128 ug/ml by disk diffusion method; assay type: functional; outline: as §1
Staphylococcus aureus [27] = test: Increase in 5 ug ciprofloxacin antibacterial activity against Staphylococcus aureus SA1199B mutant overexpressing NorA at 64 ug/ml by disk diffusion method; assay type: functional; outline: as §1
Staphylococcus aureus [28] = test: Increase in 5 ug ciprofloxacin antibacterial activity against Staphylococcus aureus SA1199B mutant overexpressing NorA at 32 ug/ml by disk diffusion method; assay type: functional; outline: as §1
Staphylococcus aureus [29] = test: Increase in 5 ug ciprofloxacin antibacterial activity against Staphylococcus aureus SA1199B mutant overexpressing NorA at 16 ug/ml by disk diffusion method; assay type: functional; outline: as §1
Staphylococcus aureus [30] = test: Increase in 5 ug ofloxacin antibacterial activity against Staphylococcus aureus SA1199B mutant overexpressing NorA at 128 ug/ml by disk diffusion method; assay type: functional; outline: as §1
Staphylococcus aureus [31] = test: Increase in 5 ug ofloxacin antibacterial activity against Staphylococcus aureus SA1199B mutant overexpressing NorA at 64 ug/ml by disk diffusion method; assay type: functional; outline: as §1
Staphylococcus aureus [32] = test: Increase in 5 ug ofloxacin antibacterial activity against Staphylococcus aureus SA1199B mutant overexpressing NorA at 16 ug/ml by disk diffusion method; assay type: functional; outline: as §1
Staphylococcus aureus [33] = test: Increase in 5 ug levofloxacin antibacterial activity against Staphylococcus aureus SA1199B mutant overexpressing NorA at 128 ug/ml by disk diffusion method; assay type: functional; outline: as §1
Staphylococcus aureus [34] = test: Increase in 16 ug/ml Norfloxacin accumulation in Staphylococcus aureus SA1199B mutant overexpressing NorA measured per milligram of cell protein at 128 ug/ml after 20 mins; assay type: functional, organism-based; outline: as §2
Staphylococcus aureus [35] = test: Increase in 16 ug/ml Norfloxacin accumulation in Staphylococcus aureus SA1199B mutant overexpressing NorA at 128 ug/ml after 20 mins; assay type: functional; outline: as §2
Staphylococcus aureus [36] = test: Antibacterial activity against Staphylococcus aureus SA1199B overexpressing NorA at 30 ug by disk diffusion method; assay type: functional; details: read-out: IZ; outline: as §1
Staphylococcus aureus [37] = test: Antibacterial activity against Staphylococcus aureus SA1199 at 5 ug by disk diffusion method; details: read-out: IZ

COC(=O)[C@H]1[C@H]2C[C@@H]3c4[nH]c5cc(OC)ccc5c4CCN3C[C@H]2C[C@@H](OC(=O)c2cc(OC)c(OC)c(OC)c2)[C@@H]1OC [RESERPINE]
inhibition zone (IZ) (Staphylococcus aureus [1]): 24 mm
inhibition zone (IZ) (Staphylococcus aureus [2]): 22 mm
inhibition zone (IZ) (Staphylococcus aureus [3]): 28 mm
inhibition zone (IZ) (Staphylococcus aureus [4]): 28 mm
inhibition zone (IZ) (Staphylococcus aureus [5]): 19 mm
inhibition zone (IZ) (Staphylococcus aureus [6]): 24 mm
inhibition zone (IZ) (Staphylococcus aureus [7]): 27 mm
inhibition zone (IZ) (Staphylococcus aureus [8]): 27 mm
inhibition zone (IZ) (Staphylococcus aureus [9]): 27 mm
inhibition zone (IZ) (Staphylococcus aureus [10]): 28 mm
inhibition zone (IZ) (Staphylococcus aureus [11]): 28 mm
inhibition zone (IZ) (Staphylococcus aureus [12]): 28 mm
inhibition zone (IZ) (Staphylococcus aureus [13]): 25 mm
inhibition zone (IZ) (Staphylococcus aureus [14]): 25 mm
inhibition zone (IZ) (Staphylococcus aureus [15]): 24 mm
inhibition zone (IZ) (Staphylococcus aureus [16]): 24 mm
MIC (Staphylococcus aureus [17]): > 512 µg/mL
MIC (Staphylococcus aureus [18]): 1 µg/mL
MIC (Staphylococcus aureus [19]): 8 µg/mL
Activity (Staphylococcus aureus [20]): 10%
Drug uptake (Staphylococcus aureus [21]): 270 ng/mg
inhibition zone (IZ) (Staphylococcus aureus [22]): 13 mm
inhibition zone (IZ) (Staphylococcus aureus [23]): 12 mm
inhibition zone (IZ) (Staphylococcus aureus [24]): 12 mm
inhibition zone (IZ) (Staphylococcus aureus [25]): 9 mm
inhibition zone (IZ) (Staphylococcus aureus [26]): 22 mm
inhibition zone (IZ) (Staphylococcus aureus [27]): 20 mm
inhibition zone (IZ) (Staphylococcus aureus [28]): 18 mm
inhibition zone (IZ) (Staphylococcus aureus [29]): 16 mm
inhibition zone (IZ) (Staphylococcus aureus [30]): 21 mm
inhibition zone (IZ) (Staphylococcus aureus [31]): 20 mm
inhibition zone (IZ) (Staphylococcus aureus [32]): 19 mm
inhibition zone (IZ) (Staphylococcus aureus [33]): 24 mm
Drug uptake (Staphylococcus aureus [34]): 400 ng/mg
Activity (Staphylococcus aureus [35]): 40%

O=C(N[C@H](CO)[C@H](O)c1ccc([N+](=O)[O-])cc1)C(Cl)Cl [CHLORAMPHENICOL]
zone of inhibition at 30 µg/disc (Staphylococcus aureus [36]): 24 mm

C[C@@H]1CN(c2c(F)c(N)c3c(=O)c(C(=O)O)cn(C4CC4)c3c2F)C[C@H](C)N1 [SPARFLOXACIN]
zone of inhibition at 5 µg/disc (Staphylococcus aureus [37]): 30 mm
